MIC and IC50 data for 43 molecules are collected here from ChEMBL document CHEMBL1125211, “Design and synthesis of HIV protease inhibitors. Variations of the carboxy terminus of the HIV protease inhibitor L-682,679” (J Med Chem, 1991).

Converted amounts (≈) assume the structure as drawn.

The test system of one assay is H9. In words: Ability to inhibit HIV-1 infection in H9 human T-lymphoid cells. The format is functional. Conditions: read-out: MIC100. In short, it runs like this: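 HIV-1 spread in culture of H9 human T-lymphoid cells, tested at concentrations up to 12 μM. Value reported as MIC100, the minimum concentration giving 100% inhibition of viral spread.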
Assay [1] has as its target T1, Human immunodeficiency virus type 1 protease (Human immunodeficiency virus 1, UniProt Q72874). In words: Inhibitory activity against HIV protease in peptide cleavage assay. In short, it runs like this: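 HIV-1 protease peptide-substrate cleavage assay. Inhibitor dissolved in DMSO and added to the enzyme mixture at the required concentrations. Extent of substrate cleavage determined by HPLC. IC50 calculated from cleavage extent.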

Assay [2] has as its target T1, Human immunodeficiency virus type 1 protease. In words: Inhibitory activity against HIV Protease in peptide cleavage assay. Put shortly:
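HIV-1 protease substrate cleavage assay. Inhibitor was dissolved in DMSO and added to the enzyme mixture at the required concentrations. Substrate cleavage was measured by HPLC, and IC50 was calculated from the extent of cleavage.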

Broadly, the IC50 is the point on the concentration scale where inhibition reaches its midpoint. A high value points to lower potency. `CC(C)[C@H](NC(=O)[C@H](Cc1ccccc1)C[C@H](O)[C@H](Cc1ccccc1)NC(=O)OC(C)(C)C)C(=O)NCC(O)CO` (some centres undefined): in the assay on H9, the MIC came to 1.5 µM (≈ 0.879 µg/mL). Further, the IC50 in assay [1] is 0.05 nM. For the molecule `CC[C@H](C)[C@H](NC(=O)[C@H](Cc1ccccc1)C[C@H](O)[C@H](Cc1ccccc1)NC(=O)OC(C)(C)C)C(=O)NC(=O)C(N)Cc1ccccc1` (some centres undefined), the midpoint of inhibition in assay [2], the IC50, lay at 0.25 nM. In turn, `CC(C)(C)OC(=O)N[C@@H](Cc1ccccc1)[C@@H](O)C[C@@H](Cc1ccccc1)C(=O)N[C@@H](Cc1cc2ccccc2[nH]1)C(N)=O` had an IC50 in assay [1] of 60 nM. Same read-out and setting: the result for `CC(C)C[C@H](NC(=O)[C@H](Cc1ccccc1)C[C@H](O)[C@H](Cc1ccccc1)NC(=O)OC(C)(C)C)C(=O)NCCCN(C)C` reads 23 nM. The same measure, in the same setting: the result for `CC(C)[C@H](NC(=O)[C@H](Cc1ccccc1)C[C@H](O)[C@H](Cc1ccccc1)NC(=O)OC(C)(C)C)C(=O)NCc1nc2ccccc2[nH]1` reads 0.2 nM. Take `CC[C@H](C)[C@H](NC(=O)[C@H](Cc1ccccc1)C[C@H](O)[C@H](Cc1ccccc1)NC(=O)OC(C)(C)C)C(=O)NCc1nc2ccccc2[nH]1`: the MIC in the assay with H9 worked out at 0.2 µM (≈ 0.131 µg/mL). In addition, the 50% inhibitory concentration (IC50) in assay [1] was 0.06 nM. Molecule `CC(C)(C)OC(=O)N[C@@H](Cc1ccccc1)[C@@H](O)C[C@@H](Cc1ccccc1)C(=O)N[C@H](C(=O)NCc1nc2ccccc2[nH]1)c1ccccc1` showed an IC50 in assay [1] of 0.07 nM. On the same count and under the same terms, the result for `CCC(C)[C@H](NC(=O)[C@H](Cc1ccccc1)C[C@H](O)[C@H](Cc1ccccc1)NC(=O)OC(C)(C)C)C(=O)NCCCN(C)C` (some centres undefined) reads 7.9 nM; that for `CC(C)(C)OC(=O)N[C@@H](Cc1ccccc1)[C@@H](O)C[C@@H](Cc1ccccc1)C(=O)N[C@H](C(=O)NCc1ccccc1)c1ccccc1`, 5.8 nM. Molecule `CC(C)(C)OC(=O)N[C@@H](Cc1ccccc1)[C@@H](O)C[C@@H](Cc1ccccc1)C(=O)NCC(N)=O` came in with an IC50 in assay [2] of 550 nM.

`CC(C)[C@H](NC(=O)[C@H](Cc1ccccc1)C[C@H](O)[C@H](Cc1ccccc1)NC(=O)OC(C)(C)C)C(=O)NCc1cccnc1` had an IC50 in assay [1] of 0.69 nM.

Turning to `CC(C)[C@H](NC(=O)[C@H](Cc1ccccc1)C[C@H](O)[C@H](Cc1ccccc1)NC(=O)OC(C)(C)C)C(=O)NCc1ccccn1`, the IC50 in assay [1] amounted to 0.75 nM. On the same count and under the same terms, the result for `CC(C)[C@H](NC(=O)[C@H](Cc1ccccc1)C[C@H](O)[C@H](Cc1ccccc1)NC(=O)OC(C)(C)C)C(=O)NCc1ccccc1` reads 0.24 nM; that for `CN(C)CCCNC(=O)[C@@H](NC(=O)[C@H](Cc1ccccc1)C[C@H](O)[C@H](Cc1ccccc1)NC(=O)OC(C)(C)C)c1ccccc1`, 26 nM.

As to `CCC(C)[C@H](NC(=O)[C@H](Cc1ccccc1)C[C@H](O)[C@H](Cc1ccccc1)NC(=O)OC(C)(C)C)C(=O)NCc1ccccc1` (some centres undefined), the IC50 in assay [2] stood at 0.71 nM. In addition, the MIC in the assay on H9 was found to be 1.5 µM (≈ 0.924 µg/mL).

Take `CCC(C)[C@H](NC(=O)[C@H](Cc1ccccc1)C[C@H](O)[C@H](Cc1ccccc1)NC(=O)OC(C)(C)C)C(=O)NCC(O)CO` (some centres undefined): the half-inhibitory concentration (IC50) in assay [1] came out at 0.15 nM. In the case of `CC(C)[C@H](NC(=O)[C@H](Cc1ccccc1)C[C@H](O)[C@H](Cc1ccccc1)NC(=O)OC(C)(C)C)C(=O)NCCCN(C)C`, the IC50 in assay [2] came to 3.4 nM.

Regarding `CC(C)[C@H](NC(=O)[C@H](Cc1ccccc1)C[C@H](O)[C@H](Cc1ccccc1)NC(=O)OC(C)(C)C)C(=O)NCc1ccncc1`, the MIC with H9 stood at 0.4 µM (≈ 0.241 µg/mL). This molecule also yielded an IC50 in assay [1] of 0.62 nM. As for `C[C@H](NC(=O)[C@H](Cc1ccccc1)C[C@H](O)[C@H](Cc1ccccc1)NC(=O)OC(C)(C)C)C(N)=O`, the IC50 in assay [2] was 7 nM. In the assay with H9, the MIC is 6 µM (≈ 2.9 µg/mL). As for `CC(C)(C)OC(=O)N[C@@H](Cc1ccccc1)[C@@H](O)C[C@@H](Cc1ccccc1)C(=O)N[C@@H](Cc1ncc[nH]1)C(N)=O`, the IC50 in assay [1] amounted to 770 nM. `CCC(C)[C@H](NC(=O)[C@H](Cc1ccccc1)C[C@H](O)[C@H](Cc1ccccc1)NC(=O)OC(C)(C)C)C(=O)NCc1ccccn1` (some centres undefined): in the assay with H9, the MIC was found to be 0.78 µM (≈ 0.481 µg/mL). The midpoint of inhibition in assay [1], the IC50, lay at 1.3 nM. `CC(C)[C@H](NC(=O)[C@H](Cc1ccccc1)C[C@H](O)[C@H](Cc1ccccc1)NC(=O)OC(C)(C)C)C(=O)NCC(O)CN1CCOCC1` (some centres undefined) had an IC50 in assay [1] of 0.88 nM. For `CC(C)(C)OC(=O)N[C@@H](Cc1ccccc1)[C@@H](O)C[C@@H](Cc1ccccc1)C(=O)N[C@@H](CO)C(N)=O`, the half-inhibitory concentration (IC50) in assay [2] turned out to be 606 nM. On to `CC(C)[C@H](NC(=O)[C@H](Cc1ccccc1)C[C@H](O)[C@H](Cc1ccccc1)NC(=O)OC(C)(C)C)C(=O)NCCO`, for which it took 0.44 nM to reach half-maximal inhibition in assay [1] (IC50).

The molecule `CC(C)[C@H](NC(=O)[C@H](Cc1ccccc1)C[C@H](O)[C@H](Cc1ccccc1)NC(=O)OC(C)(C)C)C(N)=O` returned an IC50 in assay [2] of 1.1 nM. On the same count and under the same terms, the result for `CC(C)(C)OC(=O)N[C@@H](Cc1ccccc1)[C@@H](O)C[C@@H](Cc1ccccc1)C(=O)N[C@@H](CC1CCCCC1)C(N)=O` reads 64 nM. In assay [1], `CNCCNC(=O)[C@@H](NC(=O)[C@H](Cc1ccccc1)C[C@H](O)[C@H](Cc1ccccc1)NC(=O)OC(C)(C)C)C(C)C` registered an IC50 of 1.73 nM. Still for that read-out and setting: the result for `CC(C)[C@H](NC(=O)[C@H](Cc1ccccc1)C[C@H](O)[C@H](Cc1ccccc1)NC(=O)OC(C)(C)C)C(=O)NCCCN1CCOCC1` reads 2.9 nM; that for `CC(C)[C@H](NC(=O)[C@H](Cc1ccccc1)C[C@H](O)[C@H](Cc1ccccc1)NC(=O)OC(C)(C)C)C(=O)NCCN`, 0.46 nM; that for `CC(C)C[C@H](NC(=O)[C@H](Cc1ccccc1)C[C@H](O)[C@H](Cc1ccccc1)NC(=O)OC(C)(C)C)C(=O)NC(CO)Cc1ccccc1` (some centres undefined), 1.5 nM. Same read-out and setting: the result for `CCC(C)[C@H](NC(=O)[C@H](Cc1ccccc1)C[C@H](O)[C@H](Cc1ccccc1)NC(=O)OC(C)(C)C)C(=O)NCCN(C)C` (some centres undefined) reads 7.1 nM. `CC(C)(C)OC(=O)N[C@@H](Cc1ccccc1)[C@@H](O)C[C@@H](Cc1ccccc1)C(=O)N[C@@H](Cc1ccccc1)C(N)=O` had an IC50 in assay [2] of 29 nM. In assay [2], `CC(C)C[C@@H](NC(=O)[C@H](Cc1ccccc1)C[C@H](O)[C@H](Cc1ccccc1)NC(=O)OC(C)(C)C)C(N)=O` had an IC50 of 3100 nM. For `CC(C)C[C@H](NC(=O)[C@H](Cc1ccccc1)C[C@H](O)[C@H](Cc1ccccc1)NC(=O)OC(C)(C)C)C(=O)NCCc1ccccc1`, the half-maximal inhibitory concentration (IC50) in assay [1] is 15 nM. `CC(C)C[C@H](NC(=O)[C@H](Cc1ccccc1)C[C@H](O)[C@H](Cc1ccccc1)NC(=O)OC(C)(C)C)C(=O)NCc1ccccc1`: inhibition in assay [2] was half-maximal at 1.4 nM (IC50). Besides, in the assay with H9, the MIC came to 3 µM (≈ 1.85 µg/mL). Take `CCC(C)[C@H](NC(=O)[C@H](Cc1ccccc1)C[C@H](O)[C@H](Cc1ccccc1)NC(=O)OC(C)(C)C)C(=O)NCc1ncc[nH]1` (some centres undefined): the IC50 in assay [1] was found to be 0.88 nM. In turn, `CCC(C)[C@H](NC(=O)[C@H](Cc1ccccc1)C[C@H](O)[C@H](Cc1ccccc1)NC(=O)OC(C)(C)C)C(N)=O` (some centres undefined) yielded a concentration for half-maximal inhibition (IC50) in assay [2] of 2.7 nM. In addition, the MIC in the assay on H9 was found to be 3 µM (≈ 1.58 µg/mL). `CCC(C)[C@H](NC(=O)[C@H](Cc1ccccc1)C[C@H](O)[C@H](Cc1ccccc1)NC(=O)OC(C)(C)C)C(=O)NCCO` (some centres undefined): the MIC with H9 came to 0.4 µM (≈ 0.228 µg/mL). Also, the IC50 in assay [1] is 0.46 nM. In turn, `CCN(CC)CC(O)CNC(=O)[C@@H](NC(=O)[C@H](Cc1ccccc1)C[C@H](O)[C@H](Cc1ccccc1)NC(=O)OC(C)(C)C)C(C)C` (some centres undefined) had an IC50 in assay [1] of 6.3 nM.

As to `CC(C)C[C@H](NC(=O)[C@H](Cc1ccccc1)C[C@H](O)[C@H](Cc1ccccc1)NC(=O)OC(C)(C)C)C(=O)NCCO`, in the assay with H9, the MIC is 3 µM (≈ 1.71 µg/mL). In addition, in assay [1], the IC50 was 2.1 nM.

`CC(C)(C)OC(=O)N[C@@H](Cc1ccccc1)[C@@H](O)C[C@@H](Cc1ccccc1)C(=O)N[C@H](C(N)=O)c1ccccc1` registered an IC50 in assay [2] of 0.9 nM. In addition, the MIC with H9 was 1.5 µM (≈ 0.819 µg/mL).

For the molecule `CC(C)(C)OC(=O)N[C@@H](Cc1ccccc1)[C@@H](O)C[C@@H](Cc1ccccc1)C(=O)N[C@H](C(N)=O)C1CCCCC1`, it took 5.2 nM to reach half-maximal inhibition in assay [2] (IC50). On the same count and under the same terms, next, `CC(C)C[C@H](NC(=O)[C@H](Cc1ccccc1)C[C@H](O)[C@H](Cc1ccccc1)NC(=O)OC(C)(C)C)C(N)=O`: 10 nM.
